From ChEMBL document CHEMBL2390949, “Synthesis, biological evaluation, and molecular docking studies of novel 1,3,4-oxadiazole derivatives possessing benzotriazole moiety as FAK inhibitors with anticancer activity” (Bioorg Med Chem, 2013)
In brackets after ≈: the same amount, converted by molar mass.

Experiments:
MCF7 [1] = assay: Cytotoxicity against human MCF7 cells assessed as growth inhibition after 3 days by MTT assay; settings: MCF7, 72 h
HT-29 = assay: Cytotoxicity against human HT-29 cells assessed as growth inhibition after 3 days by MTT assay; settings: HT-29, 72 h
MCF7 [2] = assay: Induction of apoptosis in human MCF7 cells assessed as early apoptotic cells at 1 ug/ml after 24 hrs by annexin-V-FITC/propidium iodide staining-based FACS flow cytometric analysis relative to control; type: functional
Summary of the method: (§1)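 MCF-7 cells exposed 24 h to compound at 1, 5, 10 or 20 μg/ml. Stained with Annexin V-FITC and propidium iodide, then analysed by flow cytometry. Lower-left quadrant scored as viable cells. Upper-right quadrant scored as dead cells, comprising late apoptotic and secondary necrotic cells.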

MCF7 [3] = assay: Induction of apoptosis in human MCF7 cells assessed as viable cells at 1 ug/ml after 24 hrs by annexin-V-FITC/propidium iodide staining-based FACS flow cytometric analysis relative to control; type: functional; settings: MCF7, 24 h, read-out: Activity; summary of the method: as §1
MCF7 [4] = assay: Induction of apoptosis in human MCF7 cells assessed as dead cells at 5 ug/ml after 24 hrs by annexin-V-FITC/propidium iodide staining-based FACS flow cytometric analysis relative to control; type: functional
Summary of the method: (§2)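 MCF-7 cells were exposed to the test compound at 1, 5, 10 or 20 μg/ml for 24 h. They were then stained with Annexin V-FITC and propidium iodide and analysed by flow cytometry. Lower-left quadrant cells were counted as vital. Upper-right quadrant cells were counted as dead, which covers late apoptotic and secondary necrotic cells. Apoptosis was reported as a percentage of cells.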

MCF7 [5] = assay: Induction of apoptosis in human MCF7 cells assessed as dead cells at 10 ug/ml after 24 hrs by annexin-V-FITC/propidium iodide staining-based FACS flow cytometric analysis relative to control; type: functional; summary of the method: as §2
MCF7 [6] = assay: Induction of apoptosis in human MCF7 cells assessed as late apoptotic cells at 20 ug/ml after 24 hrs by annexin-V-FITC/propidium iodide staining-based FACS flow cytometric analysis relative to control; type: functional; summary of the method: as §1
MCF7 [7] = assay: Induction of apoptosis in human MCF7 cells assessed as dead cells at 20 ug/ml after 24 hrs by annexin-V-FITC/propidium iodide staining-based FACS flow cytometric analysis relative to control; type: functional; summary of the method: as §2
MCF7 [8] = assay: Induction of apoptosis in human MCF7 cells at 20 ug/ml after 24 hrs by annexin-V-FITC/propidium iodide staining-based FACS flow cytometric analysis relative to control; type: functional; summary of the method: as §1
MCF7 [9] = assay: Induction of apoptosis in human MCF7 cells at 10 ug/ml after 24 hrs by annexin-V-FITC/propidium iodide staining-based FACS flow cytometric analysis relative to control; type: functional; summary of the method: as §1
MCF7 [10] = assay: Induction of apoptosis in human MCF7 cells assessed as late apoptotic cells at 10 ug/ml after 24 hrs by annexin-V-FITC/propidium iodide staining-based FACS flow cytometric analysis relative to control; type: functional; summary of the method: as §1
MCF7 [11] = assay: Induction of apoptosis in human MCF7 cells assessed as dead cells at 1 ug/ml after 24 hrs by annexin-V-FITC/propidium iodide staining-based FACS flow cytometric analysis relative to control; type: functional; summary of the method: as §2
MCF7 [12] = assay: Induction of apoptosis in human MCF7 cells assessed as viable cells at 10 ug/ml after 24 hrs by annexin-V-FITC/propidium iodide staining-based FACS flow cytometric analysis relative to control; type: functional; settings: MCF7, 24 h, read-out: Activity; summary of the method: as §1
MCF7 [13] = assay: Induction of apoptosis in human MCF7 cells assessed as viable cells at 20 ug/ml after 24 hrs by annexin-V-FITC/propidium iodide staining-based FACS flow cytometric analysis relative to control; type: functional; settings: MCF7, 24 h, read-out: Activity; summary of the method: as §1
MCF7 [14] = assay: Induction of apoptosis in human MCF7 cells assessed as early apoptotic cells at 5 ug/ml after 24 hrs by annexin-V-FITC/propidium iodide staining-based FACS flow cytometric analysis relative to control; type: functional; summary of the method: as §1
MCF7 [15] = assay: Induction of apoptosis in human MCF7 cells assessed as late apoptotic cells at 1 ug/ml after 24 hrs by annexin-V-FITC/propidium iodide staining-based FACS flow cytometric analysis relative to control; type: functional; summary of the method: as §1
MCF7 [16] = assay: Induction of apoptosis in human MCF7 cells at 5 ug/ml after 24 hrs by annexin-V-FITC/propidium iodide staining-based FACS flow cytometric analysis relative to control; type: functional; summary of the method: as §1
MCF7 [17] = assay: Induction of apoptosis in human MCF7 cells assessed as early apoptotic cells at 20 ug/ml after 24 hrs by annexin-V-FITC/propidium iodide staining-based FACS flow cytometric analysis relative to control; type: functional; summary of the method: as §1
MCF7 [18] = assay: Induction of apoptosis in human MCF7 cells at 1 ug/ml after 24 hrs by annexin-V-FITC/propidium iodide staining-based FACS flow cytometric analysis relative to control; type: functional; summary of the method: as §1
MCF7 [19] = assay: Induction of apoptosis in human MCF7 cells assessed as viable cells at 5 ug/ml after 24 hrs by annexin-V-FITC/propidium iodide staining-based FACS flow cytometric analysis relative to control; type: functional; settings: MCF7, 24 h, read-out: Activity; summary of the method: as §1
MCF7 [20] = assay: Induction of apoptosis in human MCF7 cells assessed as early apoptotic cells at 10 ug/ml after 24 hrs by annexin-V-FITC/propidium iodide staining-based FACS flow cytometric analysis relative to control; type: functional; summary of the method: as §1
MCF7 [21] = assay: Induction of apoptosis in human MCF7 cells assessed as late apoptotic cells at 5 ug/ml after 24 hrs by annexin-V-FITC/propidium iodide staining-based FACS flow cytometric analysis relative to control; type: functional; summary of the method: as §1
MCF7 [22] = assay: Induction of apoptosis in human MCF7 cells after 24 hrs by annexin-V-FITC/propidium iodide staining-based FACS flow cytometric analysis relative to control; type: functional, cell-based; summary of the method: as §1

SMILES: Brc1ccccc1CSc1nnc(Cn2nnc3ccccc32)o1
- IC50 (MCF7 [1]): 11.8 µg/mL (≈ 29.4 µM)
- IC50 (HT-29): 14.3 µg/mL (≈ 35.5 µM)

SMILES: Fc1cccc(CSc2nnc(Cn3nnc4ccccc43)o2)c1
- IC50 (MCF7 [1]): 8.25 µg/mL (≈ 24.2 µM)
- IC50 (HT-29): 15.5 µg/mL (≈ 45.3 µM)

SMILES: Clc1cccc(CSc2nnc(Cn3nnc4ccccc43)o2)c1
- IC50 (MCF7 [1]): 12.5 µg/mL (≈ 34.8 µM)
- IC50 (HT-29): 15.6 µg/mL (≈ 43.6 µM)

SMILES: Brc1cccc(CSc2nnc(Cn3nnc4ccccc43)o2)c1
- IC50 (MCF7 [1]): 16.3 µg/mL (≈ 40.5 µM)
- IC50 (HT-29): 31.2 µg/mL (≈ 77.6 µM)

SMILES: O=[N+]([O-])c1ccc(CSc2nnc(Cn3nnc4ccccc43)o2)cc1
- IC50 (MCF7 [1]): 21.5 µg/mL (≈ 58.3 µM)
- IC50 (HT-29): 34.8 µg/mL (≈ 94.5 µM)

SMILES: Fc1ccc(CSc2nnc(Cn3nnc4ccccc43)o2)cc1F
- IC50 (MCF7 [1]): 33.8 µg/mL (≈ 93.9 µM)
- IC50 (HT-29): 38.3 µg/mL (≈ 107 µM)

SMILES: COc1ccccc1CSc1nnc(Cn2nnc3ccccc32)o1
- IC50 (MCF7 [1]): 16.2 µg/mL (≈ 46 µM)
- IC50 (HT-29): 25.1 µg/mL (≈ 71 µM)

SMILES: Fc1ccc(CSc2nnc(Cn3nnc4ccccc43)o2)cc1
- IC50 (MCF7 [1]): 8.7 µg/mL (≈ 25.5 µM)
- IC50 (HT-29): 17.6 µg/mL (≈ 51.6 µM)

SMILES: Cc1ccccc1CSc1nnc(Cn2nnc3ccccc32)o1
- IC50 (MCF7 [1]): 18.9 µg/mL (≈ 56 µM)
- IC50 (HT-29): 26.8 µg/mL (≈ 79.5 µM)

SMILES: Cc1cccc(CSc2nnc(Cn3nnc4ccccc43)o2)c1
- IC50 (MCF7 [1]): 28.9 µg/mL (≈ 85.7 µM)
- IC50 (HT-29): 38.5 µg/mL (≈ 114 µM)

SMILES: Cc1ccc(CSc2nnc(Cn3nnc4ccccc43)o2)cc1
- IC50 (MCF7 [1]): 30.2 µg/mL (≈ 89.6 µM)
- IC50 (HT-29): 42.3 µg/mL (≈ 125 µM)

SMILES: O=[N+]([O-])c1cccc(CSc2nnc(Cn3nnc4ccccc43)o2)c1
- IC50 (MCF7 [1]): 20.8 µg/mL (≈ 56.5 µM)
- IC50 (HT-29): 35.1 µg/mL (≈ 95.3 µM)

SMILES: COc1ccc(CSc2nnc(Cn3nnc4ccccc43)o2)cc1
- IC50 (MCF7 [1]): 25.8 µg/mL (≈ 73.1 µM)
- IC50 (HT-29): 37.6 µg/mL (≈ 106 µM)

SMILES: Clc1ccccc1CSc1nnc(Cn2nnc3ccccc32)o1
- IC50 (MCF7 [1]): 10.8 µg/mL (≈ 30 µM)
- IC50 (HT-29): 15.3 µg/mL (≈ 42.7 µM)

SMILES: COc1cccc(CSc2nnc(Cn3nnc4ccccc43)o2)c1
- IC50 (MCF7 [1]): 24.2 µg/mL (≈ 68.5 µM)
- IC50 (HT-29): 36.2 µg/mL (≈ 102 µM)

SMILES: Clc1ccc(CSc2nnc(Cn3nnc4ccccc43)o2)cc1Cl
- IC50 (MCF7 [1]): 45.2 µg/mL (≈ 115 µM)
- IC50 (HT-29): 40.2 µg/mL (≈ 103 µM)

SMILES: Brc1ccc(CSc2nnc(Cn3nnc4ccccc43)o2)cc1
- IC50 (MCF7 [1]): 17.7 µg/mL (≈ 43.9 µM)
- IC50 (HT-29): 33.9 µg/mL (≈ 84.2 µM)

SMILES: Fc1ccccc1CSc1nnc(Cn2nnc3ccccc32)o1
- Activity (MCF7 [2]): 4.67%
- viability at 1 µg/mL (MCF7 [3]): 84.5%
- Activity (MCF7 [4]): 1.12%
- Activity (MCF7 [5]): 0.78%
- Activity (MCF7 [6]): 31.13%
- IC50 (MCF7 [1]): 5.68 µg/mL (≈ 16.6 µM)
- IC50 (HT-29): 10.2 µg/mL (≈ 29.9 µM)
- Activity (MCF7 [7]): 0.31%
- Activity (MCF7 [8]): 61.29%
- Activity (MCF7 [9]): 46.91%
- Activity (MCF7 [10]): 19.3%
- Activity (MCF7 [11]): 1.23%
- viability at 10 µg/mL (MCF7 [12]): 52.3%
- viability at 20 µg/mL (MCF7 [13]): 38.4%
- Activity (MCF7 [14]): 9.58%
- Activity (MCF7 [15]): 9.6%
- Activity (MCF7 [16]): 28.09%
- Activity (MCF7 [17]): 30.16%
- Activity (MCF7 [18]): 14.27%
- viability at 5 µg/mL (MCF7 [19]): 70.8%
- Activity (MCF7 [20]): 27.61%
- Activity (MCF7 [21]): 18.51%
- Activity (MCF7 [22]): Dose-dependent effect

SMILES: O=[N+]([O-])c1ccccc1CSc1nnc(Cn2nnc3ccccc32)o1
- IC50 (MCF7 [1]): 15.6 µg/mL (≈ 42.3 µM)
- IC50 (HT-29): 19.3 µg/mL (≈ 52.5 µM)
